UBC13 inh: inhibitors of human UBC13 polyubiquitin chain formation. P61088. TR-FRET. inhibition, % at 20 µM. hit rate 0.47% among 330,000. AID 485273; in the data active = inhibition above about 45%, passing the limit was not always enough
PREPL inhibitor: inhibitors of human prolyl oligopeptidase-like enzyme PREPL; recombinant PREPL, fluorescence polarization activity-based probe; inhibition, % at 5.96 µM; hit rate 0.68% among 320,000; in the data active = inhibition above about 43%;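 also: 0% = enzyme with DMSO and 100% = wells lacking enzyme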
Target sequence (Q4J6C6 whole entry, looked up): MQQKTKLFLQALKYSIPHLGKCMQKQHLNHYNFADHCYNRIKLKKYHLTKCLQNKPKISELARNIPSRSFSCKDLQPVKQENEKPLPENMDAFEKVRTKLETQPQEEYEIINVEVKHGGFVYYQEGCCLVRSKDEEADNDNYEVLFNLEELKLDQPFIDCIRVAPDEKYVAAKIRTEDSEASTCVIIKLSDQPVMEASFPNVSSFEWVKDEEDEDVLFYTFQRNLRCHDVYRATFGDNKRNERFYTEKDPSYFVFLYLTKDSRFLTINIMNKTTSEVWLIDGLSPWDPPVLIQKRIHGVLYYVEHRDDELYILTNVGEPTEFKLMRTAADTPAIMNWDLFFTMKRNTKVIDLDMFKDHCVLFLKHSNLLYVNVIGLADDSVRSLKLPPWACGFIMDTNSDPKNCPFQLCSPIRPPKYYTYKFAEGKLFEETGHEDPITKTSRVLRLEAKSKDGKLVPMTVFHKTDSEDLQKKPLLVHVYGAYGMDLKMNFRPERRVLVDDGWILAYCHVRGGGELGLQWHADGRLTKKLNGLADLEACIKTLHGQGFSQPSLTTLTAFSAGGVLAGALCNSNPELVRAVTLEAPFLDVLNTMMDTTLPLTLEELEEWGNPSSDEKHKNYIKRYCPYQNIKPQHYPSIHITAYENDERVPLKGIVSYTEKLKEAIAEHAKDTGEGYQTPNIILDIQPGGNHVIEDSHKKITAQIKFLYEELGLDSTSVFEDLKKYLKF
Apaf-1 inh: blocks human Apaf-1 apoptosome activity; O14727; reconstituted apoptosome caspase-3 activity, DEVD-Rh110 fluorescence; inhibition, % at 20 µM; hit rate 0.71% among 330,000; AID 489030; active = inhibition of at least 40% at 20 µM;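 also: plate controls were DMSO wells for no effect and DEVD-CHO caspase inhibitor wells for full effect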
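Assay system – apoptosome proteins · Medium – Hepes buffer, pH 7.5 · Also added – cytochrome c with DEVD-Rh110 · Timing – 30 min compound preincubation, 50 min activation, room temperature · Detection – Rh110 fluorescence, excitation 480 nm, emission 540 nm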
MEKK2wt PB1 HTS: raises or lowers MEK5 binding to wildtype human MEKK2 PB1 domain | Q9Y2U5 | bead flow cytometry, Alexa488-MEK5 binding to MEKK2 WT; actives lie on both sides | binding response (% of control), % at 10 µM | hit rate 1.1% among 290,000; in the data active = binding response below about 67% or above about 130%
MEKK2 mut-MEK5: signal of MEK5 binding to mutant human MEKK2 PB1 domain. bead flow cytometry, Alexa488-MEK5 binding to MEKK2 mutant. percent response, % at 10 µM. hit rate 0.35% among 290,000. AID 1530; in the data active = percent response above about 24%, passing the limit was not always enough
MEKK3 PB1 HTS: raises or lowers MEK5 binding to the human MEKK3 PB1 domain. Q99759. bead-based flow cytometry, Alexa488-MEK5 binding to MEKK3; actives lie on both sides; 0 = blocked by unlabeled MEK5, 100 = vehicle. hit rate 1.4% among 290,000. binding response (% of control), % at 10 µM;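 active = binding response more than 3 SD above or below the average of its plate-row segment, actives on both sides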;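 also: Alexa488 bead fluorescence after subtracting the streptavidin-only scavenger bead signal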
MEKK2wt confirm: raises or lowers MEK5 binding to wildtype human MEKK2, retest; bead flow cytometry, Alexa488-MEK5 binding to MEKK2 WT; actives lie on both sides; binding response (% of control), % at 10 µM; hit rate 2.4% among 5,900; AID 1892; shares compounds with MEKK3 PB1 HTS; in the data active = binding response below about 16% or above about 210%; inactive = in between
MEKK2mut-MEK5: signal of MEK5 binding to mutant human MEKK2, retest; shares compounds with MEKK3 PB1 HTS; bead flow cytometry, Alexa488-MEK5 binding to MEKK2 mutant; percent response, % at 10 µM; hit rate 2% among 5,900; AID 1893; in the data active = percent response mostly above about 71%, no sharp cut-off; inactive = mostly below about 38%;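 also: higher means compound restores mutant binding toward wildtype level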
MEKK3-MEK5 inh: confirmation of inhibitors of MEK5 binding to human MEKK3; AID 1894; hit rate 1.8% among 5,900; bead flow cytometry, Alexa488-MEK5 binding to MEKK3; active compounds read low; shares compounds with MEKK3 PB1 HTS; binding response (% of control), % at 10 µM;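 active = binding response below 72% of control, or above a set upper limit, though filed actives all read lower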;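 also: 100% = DMSO only wells and 0% = binding blocked by excess unlabeled MEK5; lower values mean stronger disruption of MEK5 binding to MEKK3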
Numbers without * were called inactive; · = not tested or not shown; [ ] = dose if it differs, or a comment. This is a sample that favours compounds with a hit; in the whole collection about 3.1% have one here.

SMILES	UBC13 inh	PREPL inhibitor	Apaf-1 inh	MEKK2wt PB1 HTS	MEKK2 mut-MEK5	MEKK3 PB1 HTS	MEKK2wt confirm	MEKK2mut-MEK5	MEKK3-MEK5 inh
COc1nc(-c2cccs2)cc(-c2ccc(C)cc2)c1C#N	28	4	14	99	5	105	·	·	·
CN1CCN(S(=O)(=O)c2cccc(C#N)c2)C(c2ccccc2)C1 (centres undefined)	-2	·	8	·	·	·	·	·	·
O=C(NCCc1ccccc1F)C1CCC(=O)N(Cc2ccc(Cl)cc2)C1 (centres undefined)	0	-1	9	93	-2	94	·	·	·
O=C1C2C3CC(C2C(=O)N1c1cccc(Cl)c1)[C@H](O)C3O (some centres undefined)	2	15	-26	95	0	99	·	·	·
Cc1ccc(NC(=O)CN(C)C(=O)c2cccnc2Nc2cccc(C(F)(F)F)c2)cc1	-2	0	26	123	9	113	·	·	·
Cc1c(Cl)cccc1NC(=O)C1CCN(S(C)(=O)=O)CC1	-5	3	-19	·	254*	104	104	2	106
CC(C)OC(=O)CSc1nc2ncccc2[nH]1	8	-5	3	45*[inhibitor]	-14	33*[inhibitor]	100	-2	102
CC(C)OCCCNC(=O)c1cc2c(=O)n(C)c3ccccc3c2n1C	-4	-4	4	94	-2	91	·	·	·
Cc1cccc(N2C(=NC(=O)c3ccccc3)SC3CS(=O)(=O)CC32)c1 (centres undefined)	8	0	17	104	7	101	·	·	·
CCc1cccc2cc3c(N)c(C(=O)Nc4ccc(S(=O)(=O)N5CCCC5)cc4)sc3nc12	·	1	·	67	4	154*	87	-13	99
O=C(NC1CCCC1)C1CCN(S(=O)(=O)c2cccc3cccnc23)CC1	-4	0	-3	113	5	109	·	·	·
CN(CC(=O)NCc1ccccn1)S(=O)(=O)c1ccc2ccccc2c1	6	3	-2	111	0	135*	100	2	95
O=C(CCN1C(=O)/C(=C\c2cccs2)SC1=S)Nc1ccc(C(=O)O)cc1	-21	-16	1	97	3	101	·	·	·
CCOc1ccc(NC(=O)C(=O)NCCN2CCN(S(=O)(=O)c3ccc(C)cc3)CC2)cc1	0	1	8	98	-3	98	·	·	·
CCn1c(/C=N/Nc2ccc(C(=O)O)cc2)nc2ccccc21	-2	8	-4	107	0	133*	99	-2	98
COc1cc(S(=O)(=O)N2CCOCC2)cc(C(=O)OCC(=O)NC2CCCCC2)c1OC	-4	0	6	·	·	·	·	·	·
COc1ncnc2c1ncn2CC1COC(C)(C)O1 (centres undefined)	-8	6	-21	·	·	·	·	·	·
COc1ccc(-c2nc(SC(C)C(=O)NCC3CCCO3)n[nH]2)cc1 (centres undefined)	3	-1	-5	·	·	·	·	·	·
O=C(NC(=S)NCc1cccnc1)c1ccccc1[N+](=O)[O-]	0	5	-6	2.0*[inhibitor]	-6	2.0*[inhibitor]	91	-6	96
CC(C)(C)c1cc(C(=O)Nc2ccc(F)cc2)n(Cc2ccc(F)cc2)n1	2	1	5	97	-3	91	·	·	·
CC1CCN(C(=O)C2CCC(C)(C(=O)O)C2(C)C)CC1 (centres undefined)	1	6	-2	109	1	135*	105	-6	104
Cn1c(=N)n(CC(=O)c2ccc(Br)s2)c2ccccc21	2	-6	3	·	·	·	·	·	·
Cc1ccc2oc(=O)n(CC(=O)OCCC(C)C)c2c1	13	-7	-7	71	-3	74*[inhibitor]	102	-4	101
COc1cc2[nH]c(=O)n(CCC(=O)N3CCc4ccccc4C3)c(=O)c2cc1OC	6	5	1	124	8	122*	108	6	102
CC(CCc1ccccc1)NC(=O)COC(=O)c1ccc(NC(=O)CC#N)cc1 (centres undefined)	-2	-17	18	105	7	106	·	·	·
SMILES	UBC13 inh	PREPL inhibitor	Apaf-1 inh	MEKK2wt PB1 HTS	MEKK2 mut-MEK5	MEKK3 PB1 HTS	MEKK2wt confirm	MEKK2mut-MEK5	MEKK3-MEK5 inh
Cc1nn(C(C)C(=O)NCCc2ccccc2)c(=O)c2cc3occc3n12 (centres undefined)	-2	-1	1	103	0	99	·	·	·
CC(/C=C/c1ccco1)=N\NC(=O)C(O)c1ccccc1 (centres undefined)	-3	-5	-16	110	0	133*	104	11	99
Cc1ccc2c(c1C)NC(C(=O)O)C1CC=CC21 (centres undefined)	17	20	26	39*	36*	85	93	-10	100
CN1CCC(NCCC(c2ccc(F)cc2)c2ccc(Cl)cc2)CC1 (centres undefined)	15	·	4	10*[inhibitor]	-49	4.0*[inhibitor]	150	37	106
Cc1[nH]n(-c2ccccc2)c(=O)c1C(=O)c1cccc(F)c1	-2	0	-5	101	-2	101	·	·	·
CCC(=O)Nc1cccc(NC(=O)c2ccc(Br)cc2)c1	8	-8	-12	107	1	135*	94	-12	92
Cc1cc(C)c[n+](-c2nc3ccccc3nc2[N-]S(=O)(=O)c2ccc(Cl)cc2)c1	-2	-1	-17	111	0	137*	103	2	103
CC(C)(C)C1CCC2(CC1)C(Nc1cccc(C(F)(F)F)c1)=NC(=S)N2CC#N (centres undefined)	2	1	13	3.0*[inhibitor]	-18	2.0*[inhibitor]	99	-1	98
CCC(=O)N1CCN(c2ccc(NC(=O)c3cc4ccccc4o3)cc2Cl)CC1	7	43	24	·	·	·	·	·	·
Cc1nn2c(N3CCN(C)CC3)cc(C(C)(C)C)nc2c1-c1ccccc1	24	21	16	144*	23	106	150	31	106
CCCc1nc2c(=O)n(C)c(=O)nc-2n(C)n1	·	·	·	99	1	94	·	·	·
CCCOc1ccccc1N/C(=N/c1nc(C)cc(C)n1)NC(=O)Nc1ccc(Cl)cc1	-5	1	2	99	1	101	·	·	·

Screening results: PubChem, several laboratories
